Holding throughout (assay type): functional, cell-based
Test [1] concerns Jurkat. The test can be described thus: Phototoxicity in 2.5 J/cm'2 UV-A irradiated human Jurkat cells after 72 hrs by MTT assay. As to conditions: light or radiation study. The method, boiled down: (§1)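 HL-60 and Jurkat (8×10³/well, RPMI-1640) and MCF-7, LoVo, NCTC-2544 (5×10³/well; DMEM or Ham's F12) preincubated 18 h at 37 °C, 5% CO₂. Compound in DMSO diluted in HBSS pH 7.2, 30 min at 37 °C, then UV-A at 2.5 or 3.75 J/cm². Medium replaced, 72 h incubation, MTT read-out. IC50 as mean ± SEM of three experiments.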
Background: Tetrazolium assays rely on reduction of a dye to a coloured formazan, in cell work by metabolically active cells.

Test [2] relates to LoVo. As to the kind of experiment: Phototoxicity in 3.75 J/cm'2 UV-A irradiated human LoVo cells after 72 hrs by MTT assay. Particulars: light or radiation study. The method, boiled down:
(§2)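 Seeded at 5 × 10³ cells/well with 10% FBS: MCF-7 and NCTC-2544 in DMEM, LoVo in Ham's F12. Pre-incubated 18 h at 37 °C, 5% CO2. Compound (DMSO stock diluted in HBSS pH 7.2) was applied for 30 min at 37 °C, then UV-A irradiation (mainly 365 nm, 4.0 mW/cm²). Medium was restored for 72 h before MTT. IC50 is the mean ± SEM of three experiences.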

Test [3] concerns MCF7. As to the kind of experiment: Phototoxicity in 3.75 J/cm'2 UV-A irradiated human MCF7 cells after 72 hrs by MTT assay. As to conditions: MCF7, light or radiation study. The method, boiled down: as §2
Test [4] is described as follows: Phototoxicity in 3.75 J/cm'2 UV-A irradiated human NCTC-2544 cells after 72 hrs by MTT assay. Particulars: NCTC-2544, light or radiation study. The essentials: as §2
Test [5] has as its system MCF7. As to the kind of experiment: Phototoxicity in 2.5 J/cm'2 UV-A irradiated human MCF7 cells after 72 hrs by MTT assay. As to conditions: MCF7, light or radiation study. The essentials: as §1
Test [6] is described as follows: Phototoxicity in 2.5 J/cm'2 UV-A irradiated human NCTC-2544 cells after 72 hrs by MTT assay. As to conditions: NCTC-2544, light or radiation study. The essentials: as §1
The test system of test [7] is HL-60. The test can be described thus: Phototoxicity in 3.75 J/cm'2 UV-A irradiated human HL60 cells after 72 hrs by MTT assay. As to conditions: HL-60, light or radiation study. The method, boiled down:
as §1

The test system of test [8] is Jurkat. The test can be described thus: Phototoxicity in 3.75 J/cm'2 UV-A irradiated human Jurkat cells after 72 hrs by MTT assay. Particulars: light or radiation study. The method, boiled down: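 Jurkat cells (8 × 10³/well) in RPMI-1640 with 10% FBS, held 18 h at 37 °C, 5% CO2. Compound stock in DMSO was diluted in HBSS pH 7.2 and added for 30 min at 37 °C. Cells were UV-A irradiated (lamp mainly 365 nm, 4.0 mW/cm²), then returned to medium for 72 h. MTT readout. IC50 is the mean ± SEM of three experiences.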

Test [9] concerns LoVo. As to the kind of experiment: Phototoxicity in 2.5 J/cm'2 UV-A irradiated human LoVo cells after 72 hrs by MTT assay. As to conditions: light or radiation study. The method, boiled down:
as §1

For test [10], the system named is HL-60. As to the kind of experiment: Phototoxicity in 2.5 J/cm'2 UV-A irradiated human HL60 cells after 72 hrs by MTT assay. Particulars: HL-60, light or radiation study. The method, boiled down:
as §1

Structures are written as SMILES. Where only a bound is given, the exact number is not on record here.

Broadly, the IC50 is the point on the concentration scale where inhibition reaches its midpoint.

As for `Cc1c2c(cn1C)CCc1cc(S(=O)(=O)c3ccccc3)c(=O)[nH]c1-2`, the IC50 (with Jurkat [1]; in the test on LoVo [2]; in the test on MCF7 [3]; in test [4]; in the test on MCF7 [5]; in test [6]) was more than 20 µM each time. For the same compound, the IC50 in the test with HL-60 [7], with Jurkat [8], in the test on LoVo [9] and in the test on HL-60 [10] was more than 20 µM throughout.

For the compound `CCOC(=O)c1[nH]c(C)c2c1CCc1cc(S(=O)(=O)c3ccccc3)c(=O)n(C)c1-2`, the IC50 in the test on Jurkat [1] is more than 20 µM; with LoVo [2], 13.2 µM; in the test with MCF7 [3], more than 20 µM; in test [4], more than 20 µM; in the test with MCF7 [5], more than 20 µM; in test [6], more than 20 µM. The IC50 with HL-60 [7] was 5.8 µM; in the test on Jurkat [8], 12.5 µM; with LoVo [9] it was more than 20 µM; in the test with HL-60 [10], more than 20 µM.

Turning to `CCOC(=O)c1[nH]c(C)c2c1CCc1cc(S(=O)(=O)c3ccccc3)c(=O)[nH]c1-2`, the IC50 with Jurkat [1] is 18 µM; with LoVo [2], 13.6 µM; with MCF7 [3] it was more than 20 µM; in test [4], 15 µM; with MCF7 [5] it was more than 20 µM; in [6], more than 20 µM. The IC50 in the test on HL-60 [7] stood at 9.1 µM; in the test on Jurkat [8] it was 10 µM; in the test with LoVo [9], 17.5 µM; in the test with HL-60 [10] it was 13.7 µM.

For the compound `Cc1c2c(c(C(=O)O)n1C)CCc1cc(S(=O)(=O)c3ccccc3)c(=O)[nH]c1-2`, the IC50 (with Jurkat [1]; in the test with LoVo [2]; in the test with MCF7 [3]; in [4]; in the test on MCF7 [5]; in test [6]) was more than 20 µM each time. The IC50 with HL-60 [7], with Jurkat [8], with LoVo [9] and in the test on HL-60 [10] was more than 20 µM in each case.

For the compound `Cn1c2c(cc(S(=O)(=O)c3ccccc3)c1=O)CCc1cn(Cc3ccccc3)cc1-2`, the IC50 in the test with Jurkat [1] stood at 3.6 µM; with LoVo [2], 2.8 µM; in the test on MCF7 [3], 3.7 µM; in test [4], 5.8 µM; with MCF7 [5], 6.6 µM; in test [6] it was 8.2 µM. For the same compound, the IC50 in the test on HL-60 [7] amounted to 2.8 µM; in the test with Jurkat [8], 2.5 µM; with LoVo [9], 3.9 µM; with HL-60 [10], 4.4 µM.

Consider `O=c1ccc2ccc3occc3c2o1` [ANGELICIN], for which the IC50 in the test with LoVo [2] came to 1.1 µM; in test [4], 0.9 µM; in test [6], 4.2 µM; in the test with LoVo [9], 4 µM.

`O=c1[nH]c2c(cc1S(=O)(=O)c1ccccc1)CCc1cn(-c3ccccc3)cc1-2`: the IC50 (in the test with Jurkat [1]; in the test with LoVo [2]; in the test on MCF7 [3]; in [4]; in the test with MCF7 [5]; in test [6]) was more than 20 µM each time. Further, the IC50 was 8 µM in the test on HL-60 [7], 7.4 µM in the test with Jurkat [8], more than 20 µM in the test on LoVo [9] and 12.2 µM with HL-60 [10].

Consider `O=c1[nH]c2c(cc1S(=O)(=O)c1ccccc1)CCc1cn(Cc3ccccc3)cc1-2`, for which the IC50 (in the test on Jurkat [1]; in the test on LoVo [2]; in the test on MCF7 [3]; in [4]; in the test on MCF7 [5]; in test [6]) was more than 20 µM throughout. For the same compound, the IC50 is 14.5 µM in the test on HL-60 [7], more than 20 µM with Jurkat [8], more than 20 µM in the test with LoVo [9] and more than 20 µM in the test with HL-60 [10].

For `CCOC(=O)c1c2c(c(C)n1C)-c1[nH]c(=O)c(S(=O)(=O)c3ccccc3)cc1CC2`, the IC50 amounted to 2 µM in the test with Jurkat [1]; 4 µM in the test with LoVo [2]; 5.1 µM in the test on MCF7 [3]; 6.2 µM in [4]; 10 µM in the test on MCF7 [5]; 10.1 µM in [6]. In addition, the IC50 with HL-60 [7] was 1.8 µM; in the test on Jurkat [8], 1.4 µM; in the test with LoVo [9], 7.9 µM; in the test on HL-60 [10], 3.6 µM.

Turning to `Cn1cc2c(c1)-c1[nH]c(=O)c(S(=O)(=O)c3ccccc3)cc1CC2`, the IC50 (in the test with Jurkat [1]; in the test on LoVo [2]; with MCF7 [3]; in test [4]; in the test with MCF7 [5]; in [6]) was more than 20 µM throughout. For the same compound, the IC50 with HL-60 [7] was 5.6 µM; in the test with Jurkat [8], more than 20 µM; with LoVo [9], more than 20 µM; with HL-60 [10], more than 20 µM.

In the case of `Cn1cc2c(c1)-c1c(cc(S(=O)(=O)c3ccccc3)c(=O)n1C)CC2`, the IC50 (in the test on Jurkat [1]; in the test on LoVo [2]; in the test with MCF7 [3]; in [4]; with MCF7 [5]; in [6]) was more than 20 µM in each case. Also, the IC50 in the test with HL-60 [7], in the test on Jurkat [8], in the test on LoVo [9] and in the test with HL-60 [10] was more than 20 µM in each case.

Turning to `Cn1c2c(cc(S(=O)(=O)c3ccccc3)c1=O)CCc1cn(-c3ccccc3)cc1-2`, the IC50 (in the test on Jurkat [1]; in the test on LoVo [2]; in the test on MCF7 [3]; in test [4]; in the test with MCF7 [5]; in test [6]) was more than 20 µM throughout. For the same compound, the IC50 in the test with HL-60 [7], in the test on Jurkat [8], with LoVo [9] and in the test with HL-60 [10] was more than 20 µM throughout.

Consider `COc1nc2c(cc1S(=O)(=O)c1ccccc1)CCc1cn(Cc3ccccc3)cc1-2`, for which the IC50 in the test on Jurkat [1] came to 8.5 µM; in the test on LoVo [2], 8.7 µM; in the test on MCF7 [3], 7.5 µM; in test [4] it was 9.6 µM; with MCF7 [5], 10 µM; in test [6], 15.3 µM. The IC50 in the test on HL-60 [7] amounted to 7.3 µM; in the test on Jurkat [8], 6.3 µM; with LoVo [9], 9.9 µM; with HL-60 [10], 8.3 µM.

As for `Cc1c2c(c(C(=O)O)n1Cc1ccccc1)CCc1cc(S(=O)(=O)c3ccccc3)c(=O)[nH]c1-2`, the IC50 (in the test on Jurkat [1]; with LoVo [2]; in the test on MCF7 [3]; in test [4]; in the test on MCF7 [5]; in [6]) was more than 20 µM throughout. Moreover, the IC50 in the test with HL-60 [7], in the test on Jurkat [8], in the test on LoVo [9] and in the test on HL-60 [10] was more than 20 µM each time.

As to `CCOC(=O)c1c2c(c(C)n1Cc1ccccc1)-c1c(cc(S(=O)(=O)c3ccccc3)c(=O)n1C)CC2`, the IC50 is 2.9 µM in the test on Jurkat [1]; 8.7 µM with LoVo [2]; 14.4 µM in the test on MCF7 [3]; 14.3 µM in [4]; more than 20 µM in the test on MCF7 [5]; more than 20 µM in test [6]. For the same compound, the IC50 is 2.6 µM in the test with HL-60 [7], 1.3 µM in the test with Jurkat [8], 12.1 µM in the test with LoVo [9] and 5.4 µM with HL-60 [10].

For the compound `Cc1[nH]c(C(=O)O)c2c1-c1[nH]c(=O)c(S(=O)(=O)c3ccccc3)cc1CC2`, the IC50 (with Jurkat [1]; in the test with LoVo [2]; in the test with MCF7 [3]; in test [4]; in the test with MCF7 [5]; in test [6]) was more than 20 µM each time. Further, the concentration for half-maximal inhibition (IC50) with HL-60 [7], in the test with Jurkat [8], with LoVo [9] and in the test on HL-60 [10] was more than 20 µM throughout.

Values taken from ChEMBL document CHEMBL2176901, “Pyrrolo[3,4-h]quinolinones a new class of photochemotherapeutic agents” (Bioorg Med Chem, 2011).
